From PubChem BioAssay
Sampled rows, rich in hits. Any-hit rate of the full collection: about 0.64%.
TNAP inh noacc: human TNAP enzyme inhibitors, primary screen, biochemical, luminescent, no phosphate acceptor, uHTS | Alkaline phosphatase, tissue-nonspecific isozyme (Homo sapiens), P05186 | purified TNAP, CDP-star luminescence, 30 min | inhibition, % at 20 µM | hit rate 0.26% among 200,000;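 active = tissue-nonspecific alkaline phosphatase inhibition above about 50% at 20 µM in the single-dose screen, limit read from the data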;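 note: 0% = DMSO negative control and 100% = EDTA positive control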
TNAP act hiacc: TNAP activators at high phosphate acceptor level, primary screen, biochemical, luminescence, uHTS; Alkaline phosphatase, tissue-nonspecific isozyme (Homo sapiens), P05186; purified TNAP, CDP-star luminescence, 1 M DEA, 30 min; hits give high values; 0 = EDTA background, 1 = DMSO-only activity; activation factor at 20 µM; 200,000 tested, under 10 active; AID 1136, 2008;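 active = activation factor at least 2 at 20 µM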
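system = human TNAP | amount = enzyme diluted 1/800 final | reagent = 100 µM CDP-star substrate | signal = luminescent substrate turnover signal | dosing = one dose, 20 µM | benchmarks = EDTA negative control, DMSO positive control | measure = activation factor | timing = 30 min reaction, room temperature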
TNAP inh hiacc: human TNAP enzyme inhibitors, primary screen, biochemical, luminescent, high phosphate acceptor level, uHTS; Alkaline phosphatase, tissue-nonspecific isozyme (Homo sapiens), P05186; purified TNAP, CDP-star luminescence, 1 M DEA; inhibition, % at 20 µM; hit rate 0.03% among 200,000; AID 1135, 2008;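 active = over 50% inhibition of tissue-nonspecific alkaline phosphatase at 20 µM in the single-dose screen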;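 note: plate controls were DMSO wells for no effect and EDTA-quenched wells as full inhibition for full effect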
PMI act: activators of human PMI, primary screen, biochemical, fluorescence intensity, near-Km mannose 6-phosphate | Mannose-6-phosphate isomerase (Homo sapiens), P34949 | purified human PMI, coupled resazurin fluorescence, 20 min; hits give high values; 1 = vehicle control, 0 substrate-free wells | activation factor at 20 µM | hit rate 0.005% among 190,000;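 active = activation factor of 2 or more at 20 µM, relative to plate controls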
Target sequence (P34949 whole entry, looked up): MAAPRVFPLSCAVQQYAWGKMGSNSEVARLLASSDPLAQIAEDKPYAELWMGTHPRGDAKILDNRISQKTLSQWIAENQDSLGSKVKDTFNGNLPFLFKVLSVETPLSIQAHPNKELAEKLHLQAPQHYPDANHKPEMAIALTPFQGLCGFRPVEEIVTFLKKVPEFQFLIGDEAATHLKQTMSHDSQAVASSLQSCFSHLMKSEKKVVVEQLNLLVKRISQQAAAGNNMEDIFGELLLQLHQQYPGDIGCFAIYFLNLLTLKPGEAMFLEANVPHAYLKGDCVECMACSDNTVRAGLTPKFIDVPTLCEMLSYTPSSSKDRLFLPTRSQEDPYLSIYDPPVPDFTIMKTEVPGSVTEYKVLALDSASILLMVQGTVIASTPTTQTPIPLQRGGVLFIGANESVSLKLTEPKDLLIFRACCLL
PMI act satM6P: human PMI activators, high substrate, primary screen, biochemical, fluorescence intensity, near-saturating mannose 6-phosphate | Mannose-6-phosphate isomerase (Homo sapiens), P34949 | coupled PMI enzyme assay, resazurin fluorescence, 20 min; hits give high values; 1 = untreated enzyme, 0 = substrate-free blank | activation factor at 20 µM | hit rate 0.34% among 190,000 | AID 1216, 2008;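 active = activation factor of 2 or more at 20 µM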
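Material: human phosphomannose isomerase with PGI, G6PDH, diaphorase coupling enzymes / Reagent: Man-6-P substrate 1.0 mM / Dosing: single compound dose of 20 µM, 1% DMSO final / Incubation: enzyme reaction with compound 20 min at room temperature / Signal: resorufin fluorescence (Ex 544/Em 590 nm) from resazurin via diaphorase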
Numbers without * were called inactive; . = not tested or not shown.

SMILES | TNAP inh noacc | TNAP act hiacc | TNAP inh hiacc | PMI act | PMI act satM6P
CC(C)OCCCNC(=O)C1CCC(CNS(=O)(=O)c2ccccc2)CC1 (configuration not stated) | -9 | 1 | -1 | 1 | 1
CC/C(=N/Nc1ccccc1C)c1cnnc(SC)n1 | 11 | 0.8 | 17 | 1.5 | 2.3*
CCOc1cc(C(c2c(C)[nH][nH]c2=O)c2c(C)[nH][nH]c2=O)ccc1OS(=O)(=O)c1ccccc1 | 24 | 0.4 | 62* | 0.9 | 0.9
N#C/C(=C\c1ccc(O)c(O)c1)C(=O)NCCCc1ccccc1 | 79* | 0.7 | 34 | 0.8 | 1.1
COc1ccc(C2C(C(=O)NCc3ccccn3)CCC(=O)N2c2cc(OC)c(OC)c(OC)c2)cc1 (configuration not stated) | -6 | 1 | -1 | 1 | 0.9
COc1ccc2oc(=O)c(/C(C)=N/Nc3nc(-c4cc(C)ccc4C)cs3)cc2c1 | 22 | 1 | 1 | 1.6 | 2.3*
Brc1ccc(/C=N/Nc2ccccc2)cc1 | -6 | 1 | -1 | 1.4 | 2.4*
O=C1CC(NNc2ccccc2)C(=O)N1c1ccc(N2CCCCC2)cc1 (configuration not stated) | -9 | 1 | -3 | 1.8 | 2.7*
CCc1ccc2c(CN3CCc4cc(OC)c(OC)cc4C3)cc(=O)oc2c1 | -36 | 1 | 0 | 1.5 | 2.2*
C=CCSc1nc2ccsc2c(=O)n1-c1cccnc1 | -11 | 1 | -2 | 1.1 | 1.1
O=C(N/N=C/c1ccco1)c1cc(-c2cccs2)[nH]n1 | 87* | 0.8 | 15 | 0.9 | 1
CCOC(=O)C1C(=O)Nc2nc3ccccc3n2C1C(C)C (configuration not stated) | 92* | 1 | 0 | 0.9 | 1
COc1cc2c(cc1OC)CN(Cc1cc(=O)oc3cc(C)c(Cl)cc13)CC2 | 3 | 1.1 | -5 | 1.7 | 2.3*
O=c1[nH]c2ccccc2[n+]([O-])c1-c1ccccc1 | -3 | 1 | 2 | 1.2 | 1
CCOC(=O)c1c(/N=C/N(C)C)sc(C)c1C | -12 | 1 | -2 | 1 | 1.1
Brc1ccc(/C=N/Nc2ccc3ccccc3n2)cc1 | -12 | 1 | -3 | 1 | 1.1
COCCNc1nc2nonc2nc1N(C)Cc1cccc2cnccc12 | -1 | 1 | 3 | . | .
O=[N+]([O-])c1ccc(O)c(/C=N/NC2=NS(=O)(=O)c3ccccc32)c1 | 73* | 0.9 | 10 | 1 | 1.3
O=c1[nH]c2cc([N+](=O)[O-])c([N+](=O)[O-])cc2[nH]c1=O | -5 | 1 | 4 | 0.9 | 0.8
Cc1nc2cc(-c3ccc(Cl)cc3)nn2c(NCCN(C)C)c1C | -10 | 1 | -4 | 0.9 | 1
CC(C)(C)c1ccc(-c2nc(C=O)c3ccccn23)cc1 | -8 | 1 | -3 | 1 | 1
CC(=O)c1cccc(NC(=O)N2C3CCC2CC(NC(=O)C2CC2)C3)c1 (configuration not stated) | -4 | 1 | -1 | 1 | 1.1
O=P(O)(O)c1ccccc1OCCCCCOc1ccccc1P(=O)(O)O | 89* | 0.9 | 12 | 0.9 | 1.1
O=C(NNc1cc(Br)c(O)c(Br)c1)c1ccccc1 | 34 | 1 | 3 | 1.6 | 2*
CCCCOc1ccc(/C=C/C2=CC(C)(C)NC(=S)N2)cc1OCC | -4 | 0.9 | 9 | 1.6 | 2*
SMILES | TNAP inh noacc | TNAP act hiacc | TNAP inh hiacc | PMI act | PMI act satM6P
O=c1c2ccccc2cnn1Cc1n[nH]c(=S)n1-c1cc(Cl)cc(Cl)c1 | 61* | 0.9 | 7 | 0.9 | 0.9
COc1ccccc1C1(O)CCN(CC(=O)Nc2nc(-c3ccccc3)cs2)CC1 | -14 | 1.1 | -5 | 0.9 | 0.9
CC(C)CC(NC(N)=O)C(=O)OCC(=O)N(Cc1ccccc1)Cc1ccccc1 (configuration not stated) | -2 | 1 | -2 | 1 | 1
Cn1cc(CN2C[C@H]3CC[C@H]2C3)c(-c2ccccc2F)n1 | -8 | 1 | -2 | 1 | 1
CCCC(=O)n1nc(-c2ccccc2)nc1SC | 49 | 1 | -4 | 1 | 0.9
Cn1ncc2c1ncn1nc(CCc3ccccc3)nc21 | 59* | 1 | 3 | 0.9 | 0.9
CN(c1ccccc1)S(=O)(=O)c1cccc(C(=O)NCCc2ccc(O)c(O)c2)c1 | 51* | 0.9 | 13 | 0.5 | 0.8
Cc1[nH]n(-c2ccccc2)c(=O)c1/C=N/NC(=O)c1cccc([N+](=O)[O-])c1 | 4 | 1.1 | -6 | 0.8 | 1
COc1cccc2c(=S)c(CCC(C)=O)c(C)[nH]c12 | -58 | 1 | -2 | 1.6 | 2.1*
COc1ccc(N(CCC(=O)O)S(=O)(=O)c2ccc(C)cc2C)cc1 | -10 | 1 | -3 | 1.1 | 1
COc1cc(C2C3=C(CCCC3=O)Nc3[nH]n(-c4ccccc4)c(=O)c32)cc(OC)c1OC (configuration not stated) | -9 | 1 | 4 | 1.5 | 1.5
CCCCCCCCCCSc1n[nH]c(NC(C)=O)n1 | -74 | 1 | 2 | 1 | 1.1
CN(C)C(=O)c1cn(-c2ccccc2)nc1-c1cc2ccccc2o1 | -10 | 1 | -4 | 1.6 | 2.5*
O=C(Nc1cccc(O)c1)c1ccc(Br)cc1 | -7 | 1 | 0 | 0.9 | 0.9
CC1=C(C(=O)Nc2ccccc2C)C2(CCCCC2)C(C(N)=O)C(=S)N1 (configuration not stated) | -21 | 1 | -1 | 1.5 | 2*
CCOCCCNC(=S)NCCCNc1nc2c(C)cc(C)cc2cc1C#N | -38 | 1.1 | -13 | 1.7 | 2.1*
Cc1ccc(NC(=S)N/N=C2\CCCCC2C)cc1 (configuration not stated) | -26 | 1 | -1 | 1.8 | 2*
CN(C)C1C(=O)c2ccccc2C1=O | -10 | 1 | -1 | 1.1 | 1.1
CCCCc1n[nH]c2c1C(=O)CC(C)(C)C2 | 87* | 1 | -3 | 1 | 1
O=[N+]([O-])c1cccc(Nc2nc(Cl)nc(Cl)n2)c1 | 8 | 1.1 | -6 | 1.7 | 1.7
Cc1ccc(C(=O)c2cn[nH]c2-c2ccccc2O)cc1 | 41 | 1.1 | -5 | 1.1 | 0.9
O=C(N/N=C/C=C\c1ccccc1[N+](=O)[O-])c1ccccn1 | -72 | 1 | 2 | 0.8 | 0.9
CC1(C)CC(=O)c2c(Cc3ccccc3)n[nH]c2C1 | 88* | 1 | -2 | 1 | 1
CC(=O)C1=C(c2cccc([N+](=O)[O-])c2)N(C(C)=O)n2c(C)nnc2S1 | 63* | 1 | 1 | 1.1 | 1.1
COc1ccccc1CC(=O)Nc1ccc2c(c1)C(=O)NC2=O | 0 | 1 | -3 | 1.1 | 1.1
